According to ChEMBL document CHEMBL1131244, “New alkenyldiarylmethanes with enhanced potencies as anti-HIV agents which act as non-nucleoside reverse transcriptase inhibitors” (J Med Chem, 1998):

What was measured:
CEM-SS [1] = assay: Inhibitory concentration for cytopathicity of HIV-1 RF in CEM-SS cells; NA means there was no observed inhibition of HIV-1 cytopathicity up to the cytotoxic concentration in uninfected cells.; format: functional, cell-based
How it was run: (§1)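 XTT cytoprotection assay in CEM-SS cells infected with HIV-1 RF, with uninfected cultures for cytotoxicity, in presence of fetal calf serum. Data as percent of uninfected drug-free control. EC50 is 50% protection from cytopathicity; CC50 is 50% cell death in uninfected cells; TI = CC50/EC50. Triplicates on each of two sister plates, plate EC50s averaged. Confirmed by supernatant RT and p24.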

[2] = target: Human immunodeficiency virus type 1 reverse transcriptase (Human immunodeficiency virus 1, UniProt Q72547); assay: Inhibitory activity against human immunodeficiency virus (HIV) - 1 reverse transcriptase with rCdG as the template primer
How it was run: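 Reactions stopped with ice-cold 10% trichloroacetate, filtered through GF/C membrane, washed with ethanol, radiolabel counted by Cerenkov counting. AZTTP and nevirapine as positive controls; IC50 reported.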

CCRF-CEM [3] = assay: The compound is evaluated for the cytotoxic concentration for the mock-infected CEM cells; format: functional; conditions: Homo sapiens; how it was run: as §1
CEM-SS [4] = assay: The compound is evaluated for the therapeutic index, which is the CC50 divided by the EC50.; format: functional; how it was run: as §1
CEM-SS [5] = assay: Inhibitory concentration for cytopathicity of HIV-1 in CEM-SS cells; format: functional, cell-based; conditions: Homo sapiens; how it was run: as §1
Homo sapiens = species: Homo sapiens; assay: The compound is evaluated for the inhibitory activity against HIV-1 Ba-L, monocyte-tropic in Mono/Mac cells.; format: functional, cell-based
CEM-SS [6] = assay: The compound is evaluated for the activity against HIV-1 NL4-3, V108I mutation in reverse transcriptase in CEM-SS cells.
CCRF-CEM [7] = assay: The compound is evaluated for the activity against calo ( calanolide resistant), T139I mutation in reverse transcriptase in CEM-CC cells.; format: functional, cell-based; conditions: Homo sapiens
How it was run: (§2)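 Cytoprotection assay in CEM-CC cells against NNRTI-resistant HIV-1 isolates obtained by in vitro selection or site-directed mutagenesis, using a higher MOI than the original screening assays. EC50 determined; fold resistance relative to wild-type HIV-1 IIIB.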

[8] = The compound is evaluated for the inhibitory activity against HIV-1, clade C in PBMC cells.; format: functional, cell-based, Homo sapiens
CCRF-CEM [9] = assay: The compound is evaluated for the activity against OC (Oxathiin carboxanilide resistant), L100I mutation in reverse transcriptase in CEM-CC cells.; format: functional, cell-based; conditions: Homo sapiens; how it was run: as §2
[10] = The compound is evaluated for the inhibitory activity against HIV-1, clade B in PBMC cells.; format: functional, cell-based, Homo sapiens
CCRF-CEM [11] = assay: The compound is evaluated for the activity against TSAO/cost (costatolide resistant), K101E mutation in reverse transcriptase in CEM-CC cells.; format: functional, cell-based; conditions: Homo sapiens; how it was run: as §2
CCRF-CEM [12] = assay: The compound is evaluated for the activity against 129/cost (costatolide resistant), V108I mutation in reverse transcriptase in CEM-CC cells.; format: functional, cell-based; conditions: Homo sapiens, in the assay text read “K103N” for “V108I”; how it was run: as §2
[13] = target: Human immunodeficiency virus type 1 protease (Human immunodeficiency virus 1, UniProt Q72874); assay: The compound is evaluated for the inhibitory against HIV -1 protease, a 17% inhibition of HIV-1 protease was observed at a concentration of 100 uM
[14] = The compound is evaluated for the inhibitory activity against HIV-1 ROJO, wild-type clinical isolate in PBMC cells.; format: functional, cell-based, Homo sapiens
CCRF-CEM [15] = assay: The compound is evaluated for the activity against HEPT ((Hydroxyethoxy) methyl (phenylthio)thymine resistant), P236L mutation in reverse transcriptase in CEM-CC cells.; format: functional, cell-based; conditions: Homo sapiens; how it was run: as §2
CCRF-CEM [16] = assay: The compound is evaluated for the activity against cost, Y188H mutation in reverse transcriptase in CEM-CC cells.; format: functional, cell-based; conditions: Homo sapiens; how it was run: as §2
CEM-SS [17] = assay: The compound is evaluated for the activity against HIV-1 NL4-3, L74V mutation in reverse transcriptase in CEM-SS cells.
[18] = The compound is evaluated for the inhibitory activity against HIV-1, clade E in PBMC cells.; format: functional, cell-based, Homo sapiens
[19] = target: Human immunodeficiency virus type 1 integrase (Human immunodeficiency virus 1, UniProt Q7ZJM1); assay: The compound is evaluated for the inhibitory against HIV -1 integrase. NI indicates no inhibition at 100 uM conc.
CEM-SS [20] = assay: The compound is evaluated for the activity against HIV-1 NL4-3, Y181C mutation in reverse transcriptase in CEM-SS cells.
CEM-SS [21] = assay: The compound is evaluated for the inhibitory activity against HIV-1 RF, wild-type laboratory adapted strain in CEM-SS.; format: functional, cell-based; conditions: Homo sapiens
How it was run: (§3)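 XTT cytoprotection assay in CEM-SS cells infected with HIV-1. EC50 is the concentration giving 50% protection from viral cytopathicity, relative to the uninfected drug-free control. Triplicates were averaged on each of two sister plates, and the two plate EC50s were averaged. Results were confirmed by supernatant RT and p24 levels.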

[22] = The compound is evaluated for the inhibitory activity against HIV-1, clade D in PBMC cells.; format: functional, cell-based, Homo sapiens
CEM-SS [23] = assay: The compound is evaluated for the activity against HIV-1 NL4-3, A98G mutation in reverse transcriptase in CEM-SS cells.
CEM-SS [24] = assay: The compound is evaluated for the activity against HIV-1 NL4-3, V106A mutation in reverse transcriptase in CEM-SS cells.
CCRF-CEM [25] = assay: The compound is evaluated for the activity against 3TC, M184I mutation in reverse transcriptase in CEM-CC cells.; format: functional, cell-based; conditions: Homo sapiens
CEM-SS [26] = assay: The compound is evaluated for the activity against HIV-1 NL4-3, K103N mutation in reverse transcriptase in CEM-SS cells.
CEM-SS [27] = assay: The compound is evaluated for the activity against HIV-1 NL4-3, 4XAZT/Y181C (AZT resistant) mutation in reverse transcriptase in CEM-SS cells.
CEM-SS [28] = assay: The compound is evaluated for the activity against HIV-1 NL4-3, L100I mutation in reverse transcriptase in CEM-SS cells.
CEM-SS [29] = assay: The compound is evaluated for the activity against HIV-1 NL4-3, 4XAZT/L100I (AZT resistant) mutation in reverse transcriptase in CEM-SS cells.
CCRF-CEM [30] = assay: The compound is evaluated for the activity against thiazol (thiazolobenzimidazole resistant), T139I mutation in reverse transcriptase in CEM-CC cells.; format: functional, cell-based; conditions: Homo sapiens, in the assay text read “V108I” for “T139I”; how it was run: as §2
CEM-SS [31] = assay: The compound is evaluated for the activity against HIV-1 NL4-3, wild - type mutation in reverse transcriptase in CEM-SS cells.; format: functional, cell-based; conditions: Homo sapiens
How it was run: (§4)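 NL4-3-background virus carrying RT mutations, from site-directed mutagenesis or in vitro NNRTI selection, tested in CEM-SS cells. A higher MOI was used than in the primary screening assays. The result is given as EC50 against each mutant or wild-type virus.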

CEM-SS [32] = assay: The compound is evaluated for the activity against HIV-1 NL4-3, V179D mutation in reverse transcriptase in CEM-SS cells.
CCRF-CEM [33] = assay: The compound is evaluated for the activity against HIV-1 IIIB, wild - type mutation in reverse transcriptase in CEM-CC cells.; format: functional, cell-based; conditions: Homo sapiens
How it was run: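 Resistant-virus panel in CEM-CC cells. Mutant isolates came from in vitro selection under various NNRTIs. More virus (higher MOI) was used than in the primary screening assays. The result is given as EC50 against each RT-mutant or wild-type isolate.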

CEM-SS [34] = assay: The compound is evaluated for the activity against HIV-1 NL4-3, Y188C mutation in reverse transcriptase in CEM-SS cells.
[35] = target: Human immunodeficiency virus 1 nucleocapsid (Human immunodeficiency virus 1, UniProt Q76059); assay: Inhibition of HIV-1 Nucleocapsid protein p7 (no inhibition at 25 uM)
CEM-SS [36] = assay: The compound is evaluated for the inhibitory activity against HIV-1 IIIB, wild-type laboratory adapted strain in CEM-SS.; format: functional, cell-based; conditions: Homo sapiens; how it was run: as §3
[37] = The compound is evaluated for the inhibitory activity against HIV-1 TEKI, wild-type clinical isolate in PBMC cells.; format: functional, cell-based, Homo sapiens
CEM-SS [38] = assay: The compound is evaluated for the activity against HIV-1 NL4-3, K101E mutation in reverse transcriptase in CEM-SS cells.
[39] = The compound is evaluated for the inhibitory activity against HIV-1, clade A in PBMC cells.; format: functional, cell-based, Homo sapiens
CCRF-CEM [40] = assay: The compound is evaluated for the activity against DPS ( Diphenyl sulfone resistant), Y181C mutation in reverse transcriptase in CEM-CC cells.; format: functional, cell-based; conditions: Homo sapiens; how it was run: as §2
[41] = The compound is evaluated for the inhibitory activity against HIV-1, clade F in PBMC cells.; format: functional, cell-based, Homo sapiens
CEM-SS [42] = assay: The compound is evaluated for the activity against HIV-1 NL4-3, 4XAZT (AZT resistant) mutation in reverse transcriptase in CEM-SS cells.; format: functional, cell-based; conditions: Homo sapiens; how it was run: as §4

## COc1c(Cl)cc(C(=CCC(=O)O)c2cc(Cl)c(OC)c(C(=O)O)c2)cc1C(=O)O
CEM-SS [1]
  EC50: Not Active
[2]
  IC50: > 100000 nM
CCRF-CEM [3]
  CC50: > 316000 nM

## COC(=O)c1cc(C(=CCCO)c2cc(Br)c(OC)c(C(=O)OC)c2)cc(Br)c1OC
CEM-SS [4]
  TI: >52
[2]
  IC50: 31600 nM
CEM-SS [5]
  EC50: 6000 nM
CCRF-CEM [3]
  CC50: > 316000 nM

## COC(=O)c1cc(C(=CCCCCO)c2cc(Cl)c(OC)c(C(=O)OC)c2)cc(Cl)c1OC
CEM-SS [1]
  EC50: Not Active
CCRF-CEM [3]
  CC50: 10200 nM

## COC(=O)CCCC=C(c1cc(Cl)c(OC)c(C(=O)OC)c1)c1cc(Cl)c(OC)c(C(=O)OC)c1
Homo sapiens
  EC50: 360 nM
CEM-SS [6]
  EC50: 12000 nM
CCRF-CEM [7]
  EC50: 15000 nM
[8]
  EC50: 1040 nM
CCRF-CEM [9]
  EC50: 940 nM
[10]
  EC50: 430 nM
CCRF-CEM [11]
  EC50: 11900 nM
CCRF-CEM [12]
  EC50: 10800 nM
[13]
  IC50: > 100000 nM
[14]
  EC50: 2280 nM
CCRF-CEM [15]
  EC50: 8080 nM
CCRF-CEM [16]
  EC50: > 50000 nM
CEM-SS [17]
  EC50: 2230 nM
[18]
  EC50: 400 nM
[19]
  IC50: No inhibition
CEM-SS [20]
  EC50: > 50000 nM
CEM-SS [21]
  EC50: 910 nM
[22]
  EC50: 1020 nM
CEM-SS [23]
  EC50: 840 nM
CEM-SS [24]
  EC50: 12700 nM
CCRF-CEM [25]
  EC50: 1080 nM
CEM-SS [26]
  EC50: > 50000 nM
CEM-SS [27]
  EC50: > 50000 nM
CEM-SS [28]
  EC50: < 160 nM
CEM-SS [29]
  EC50: 270 nM
CCRF-CEM [30]
  EC50: > 50000 nM
CEM-SS [31]
  EC50: 1780 nM
CEM-SS [32]
  EC50: 50000 nM
CCRF-CEM [33]
  EC50: 390 nM
CEM-SS [34]
  EC50: 10800 nM
[35]
  IC50: No inhibition
CEM-SS [36]
  EC50: 160 nM
[37]
  EC50: 2200 nM
CEM-SS [38]
  EC50: 3050 nM
CCRF-CEM [3]
  CC50: 31600 nM
[39]
  EC50: 1090 nM
CCRF-CEM [40]
  EC50: > 50000 nM
[41]
  EC50: 1700 nM
CEM-SS [42]
  EC50: 900 nM

## CCCCCC=C(c1cc(I)c(OC)c(C(=O)OC)c1)c1cc(I)c(OC)c(C(=O)OC)c1
CEM-SS [1]
  EC50: Not Active
[2]
  IC50: 11000 nM
CCRF-CEM [3]
  CC50: > 316000 nM
